In data set [1] the target is Multidrug resistance-associated protein 1 (Homo sapiens, UniProt P33527). Briefly: Inhibition of MRP1 overexpressed in human 2008 MRP1 cells assessed as calcein AM accumulation at 10 uM by fluorimetry. The data set is classed as cell-based. As to conditions: human, 2008, 10 µM; call rule not given here. In short, it runs like this: (§1)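 Calcein AM accumulation in A2780adr (P-gp) or 2008 MRP1 cells. Cells washed in Krebs-HEPES buffer, about 30,000 per well, preincubated 30 min with compound at 10 µM final. Calcein AM then added. Fluorescence (ex 485, em 520 nm) read every 60 s up to 90 min at 37 °C. Expressed as percent of vehicle control; n = 3.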
Multidrug resistance-associated protein 1, sequence (P33527 whole entry): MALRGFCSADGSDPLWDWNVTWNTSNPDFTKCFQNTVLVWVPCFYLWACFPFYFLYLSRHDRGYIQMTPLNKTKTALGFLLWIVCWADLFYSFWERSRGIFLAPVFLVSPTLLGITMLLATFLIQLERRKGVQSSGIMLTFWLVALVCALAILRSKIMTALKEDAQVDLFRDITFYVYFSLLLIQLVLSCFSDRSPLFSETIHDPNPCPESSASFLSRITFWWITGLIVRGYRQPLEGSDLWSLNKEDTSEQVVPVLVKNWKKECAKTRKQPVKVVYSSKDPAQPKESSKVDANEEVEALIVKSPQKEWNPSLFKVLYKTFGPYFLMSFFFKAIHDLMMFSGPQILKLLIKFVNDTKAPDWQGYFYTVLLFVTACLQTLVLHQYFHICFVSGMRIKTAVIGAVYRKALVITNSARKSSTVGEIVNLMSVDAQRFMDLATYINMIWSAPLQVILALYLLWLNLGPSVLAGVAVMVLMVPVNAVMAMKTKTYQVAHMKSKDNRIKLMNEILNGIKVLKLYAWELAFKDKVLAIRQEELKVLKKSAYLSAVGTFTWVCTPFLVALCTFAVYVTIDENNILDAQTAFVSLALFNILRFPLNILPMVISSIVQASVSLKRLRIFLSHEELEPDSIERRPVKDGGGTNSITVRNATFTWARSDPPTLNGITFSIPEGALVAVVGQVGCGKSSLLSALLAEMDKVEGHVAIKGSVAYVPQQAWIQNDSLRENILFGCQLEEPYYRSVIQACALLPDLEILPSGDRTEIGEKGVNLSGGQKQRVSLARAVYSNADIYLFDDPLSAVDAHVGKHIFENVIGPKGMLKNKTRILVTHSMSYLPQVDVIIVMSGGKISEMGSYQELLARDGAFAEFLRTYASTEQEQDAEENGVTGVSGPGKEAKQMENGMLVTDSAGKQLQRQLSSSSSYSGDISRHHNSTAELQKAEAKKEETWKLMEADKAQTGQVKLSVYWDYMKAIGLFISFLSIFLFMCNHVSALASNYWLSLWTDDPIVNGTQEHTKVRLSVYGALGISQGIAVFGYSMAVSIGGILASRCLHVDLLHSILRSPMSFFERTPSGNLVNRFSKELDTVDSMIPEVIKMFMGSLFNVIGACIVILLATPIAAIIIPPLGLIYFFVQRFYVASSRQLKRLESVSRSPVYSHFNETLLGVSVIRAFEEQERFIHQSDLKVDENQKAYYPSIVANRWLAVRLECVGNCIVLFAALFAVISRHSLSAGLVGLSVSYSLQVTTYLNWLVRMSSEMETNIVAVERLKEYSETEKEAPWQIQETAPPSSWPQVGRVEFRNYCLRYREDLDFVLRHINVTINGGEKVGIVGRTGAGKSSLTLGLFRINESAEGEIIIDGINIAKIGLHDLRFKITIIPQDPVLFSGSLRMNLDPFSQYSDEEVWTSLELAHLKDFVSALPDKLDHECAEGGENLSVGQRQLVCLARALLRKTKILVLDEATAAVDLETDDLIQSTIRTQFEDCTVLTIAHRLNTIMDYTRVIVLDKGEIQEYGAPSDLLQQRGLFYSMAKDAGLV

Data set [2] deals with ATP-dependent translocase ABCB1 (Homo sapiens, UniProt P08183). The experiment in a line: Inhibition of MDR1 in human A2780adr cells assessed as calcein AM accumulation at 10 uM by fluorimetry. The data set is classed as cell-based. As to conditions: a2780 adr. The gist of the method: as §1
ATP-dependent translocase ABCB1, sequence (P08183 whole entry): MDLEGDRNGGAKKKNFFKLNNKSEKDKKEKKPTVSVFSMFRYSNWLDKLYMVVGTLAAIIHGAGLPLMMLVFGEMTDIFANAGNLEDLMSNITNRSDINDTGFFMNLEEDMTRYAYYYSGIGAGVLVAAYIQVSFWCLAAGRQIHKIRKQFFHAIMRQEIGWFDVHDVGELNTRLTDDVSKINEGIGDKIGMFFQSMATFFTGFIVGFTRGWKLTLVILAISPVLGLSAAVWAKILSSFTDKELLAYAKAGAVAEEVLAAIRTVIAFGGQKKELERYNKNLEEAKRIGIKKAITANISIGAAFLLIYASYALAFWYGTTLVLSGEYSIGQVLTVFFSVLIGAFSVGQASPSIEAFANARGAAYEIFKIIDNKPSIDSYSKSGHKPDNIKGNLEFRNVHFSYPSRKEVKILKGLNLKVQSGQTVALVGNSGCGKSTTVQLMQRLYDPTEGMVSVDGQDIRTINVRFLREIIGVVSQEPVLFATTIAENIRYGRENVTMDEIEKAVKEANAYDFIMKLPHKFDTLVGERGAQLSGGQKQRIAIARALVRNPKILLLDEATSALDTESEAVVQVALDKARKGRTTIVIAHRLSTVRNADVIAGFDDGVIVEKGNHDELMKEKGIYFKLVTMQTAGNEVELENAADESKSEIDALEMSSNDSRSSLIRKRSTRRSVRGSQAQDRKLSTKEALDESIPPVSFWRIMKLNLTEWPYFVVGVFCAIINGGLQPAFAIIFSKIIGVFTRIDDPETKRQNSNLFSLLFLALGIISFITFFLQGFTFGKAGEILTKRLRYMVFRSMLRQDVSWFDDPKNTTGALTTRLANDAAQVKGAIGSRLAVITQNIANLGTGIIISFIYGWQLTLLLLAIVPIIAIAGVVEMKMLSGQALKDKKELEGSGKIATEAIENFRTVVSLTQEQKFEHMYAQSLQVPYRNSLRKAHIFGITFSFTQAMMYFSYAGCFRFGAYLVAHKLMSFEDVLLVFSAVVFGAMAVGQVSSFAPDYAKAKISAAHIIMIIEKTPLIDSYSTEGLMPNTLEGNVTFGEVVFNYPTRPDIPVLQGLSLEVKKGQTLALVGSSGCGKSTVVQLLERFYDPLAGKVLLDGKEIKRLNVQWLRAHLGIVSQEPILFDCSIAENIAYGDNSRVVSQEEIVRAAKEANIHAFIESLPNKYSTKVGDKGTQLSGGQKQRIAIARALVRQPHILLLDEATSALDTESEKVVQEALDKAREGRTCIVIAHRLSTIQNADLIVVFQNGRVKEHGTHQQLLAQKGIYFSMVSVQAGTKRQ
In data set [3] the target is T1, Broad substrate specificity ATP-binding cassette transporter ABCG2 (Homo sapiens, UniProt Q9UNQ0).
T1 sequence (Q9UNQ0 whole entry): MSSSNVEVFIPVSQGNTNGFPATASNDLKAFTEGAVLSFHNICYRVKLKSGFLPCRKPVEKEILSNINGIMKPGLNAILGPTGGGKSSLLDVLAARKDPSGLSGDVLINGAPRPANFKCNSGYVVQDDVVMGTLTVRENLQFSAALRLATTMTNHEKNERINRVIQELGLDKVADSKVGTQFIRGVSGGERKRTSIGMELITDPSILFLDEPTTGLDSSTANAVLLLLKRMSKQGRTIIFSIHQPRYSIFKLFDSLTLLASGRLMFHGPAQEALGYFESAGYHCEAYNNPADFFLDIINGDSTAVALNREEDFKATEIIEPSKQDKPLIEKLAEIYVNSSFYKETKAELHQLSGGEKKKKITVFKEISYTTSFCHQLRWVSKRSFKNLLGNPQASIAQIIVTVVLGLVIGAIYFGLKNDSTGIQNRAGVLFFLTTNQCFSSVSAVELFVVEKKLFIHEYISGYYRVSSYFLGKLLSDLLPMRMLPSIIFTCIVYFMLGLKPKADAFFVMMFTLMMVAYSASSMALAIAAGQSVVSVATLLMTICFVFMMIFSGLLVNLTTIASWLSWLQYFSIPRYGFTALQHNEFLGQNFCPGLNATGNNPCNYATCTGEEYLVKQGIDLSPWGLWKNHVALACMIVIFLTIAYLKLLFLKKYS
Briefly: Inhibition of human BCRP expressed in MDCK2 cells assessed as Hoechst 33342 accumulation preincubated for 30 mins by fluorimetry. Type of data set: cell-based, MDCK-II. As to conditions: for pIC50: read-out: IC50; for IC50: mdck-ii. In short, it runs like this:
(§2)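 Cells washed three times in Krebs-HEPES buffer, about 20,000 per well, preincubated with test compound at varied concentrations for 30 min at 37 °C, 5% CO2. Hoechst 33342 then added (final 1 µM). Fluorescence (ex 355, em 460 nm) read every 60 s up to 120 min at 37 °C. KHB background subtracted, 100–109 min mean plotted, four-parameter logistic fit; ≥3 independent experiments.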

Data set [4] concerns the target T1, Broad substrate specificity ATP-binding cassette transporter ABCG2. The experiment in a line: Inhibition of BCRP in human MCF7/MX cells assessed as Hoechst 33342 accumulation preincubated for 30 mins by Fluorometry. The data set is classed as cell-based. The following applies: for pIC50: read-out: IC50; for IC50: mcf7/mx. In short, it runs like this:
as §2

SMILES strings stand for the structures. pIC50: −log10 of the molar value.

Take `O=C(/C=C/c1ccc(Cl)c(Cl)c1)c1ccc2ccccc2c1O`: the “inhibition (INH)” value in data set [1] is “Not Active”; in data set [2] it was “Active”. For the same molecule, the results for the pIC50 in data set [3] and in data set [4] were 4.65 and 4.58, respectively.
In the case of `COc1ccc(C(=O)/C=C/c2ccc(OC)c(OC)c2)c(OC)c1`, the “inhibition (INH)” value in data set [1] was “Not Active”; in data set [2], “Active”. In addition, the pIC50 is 5.99 in data set [3] and 5.66 in data set [4].
The corresponding values for `COc1ccc(C(=O)/C=C/c2ccc(Cl)cc2)c(OC)c1` are “Not Active”, “Active”, 5.95 and 5.51.
As to `COc1ccc(/C=C/C(=O)c2ccccc2O)cc1OC`, the “inhibition (INH)” value was “Not Active” in data set [1] and “Active” in data set [2]. For the same molecule, the negative logarithm of the IC50 (pIC50) in data set [3] is 5.30; in data set [4], 5.29.
The corresponding values for `O=C(/C=C/c1ccccc1Cl)c1ccc(O)cc1O` are “Not Active”, “Active”, 5.48 and 5.49.
Regarding `COc1cc(O)c(C(=O)/C=C/c2ccccc2Cl)c(OC)c1`, the “inhibition (INH)” value is “Not Active” in data set [1] and “Active” in data set [2]. Besides, the pIC50 in data set [3] was 5.55; in data set [4] it was 5.28.
As to `COc1ccc(/C=C/C(=O)c2ccc(OC)c(OC)c2)cc1`, the “inhibition (INH)” value in data set [1] is given as “Not Active”; in data set [2], “Active”. The values for the pIC50 in data set [3] and in data set [4] were 5.94 and 5.66, respectively.
On to `O=C(/C=C/c1ccc(Cl)c(Cl)c1)c1c(O)ccc2ccccc12`, for which the figures for the “inhibition (INH)” value in data set [1] and in data set [2] were “Not Active” and “Active”, respectively. Besides, the pIC50 in data set [3] is 5.14; in data set [4], 5.06.
Turning to `COc1ccc(C(=O)/C=C/c2ccccc2Cl)cc1OC`, the “inhibition (INH)” value in data set [1] was “Not Active”; in data set [2], “Active”. The pIC50 in data set [3] was 5.11; in data set [4] it was 4.96.
Turning to `COc1cccc(/C=C/C(=O)c2ccc(OC)cc2O)c1`, the entries for the “inhibition (INH)” value in data set [1] and in data set [2] were “Not Active” and “Active”, respectively. Further, the pIC50 was 5.83 in data set [3] and 5.50 in data set [4].
`COc1ccc(/C=C/C(=O)c2ccccc2)cc1OC`: the “inhibition (INH)” value in data set [1] is “Not Active”; in data set [2] it was “Active”. The IC50 entry in data set [3] and in data set [4] was “Not Active” each time.
With `COc1ccc(C(=O)/C=C/c2ccc(Cl)c(Cl)c2)c(O)c1`, the “inhibition (INH)” value in data set [1] is “Not Active”; in data set [2] it was “Active”. The IC50 result in data set [3] and in data set [4] was “Not Active” throughout.
For the molecule `COc1ccc(C(=O)/C=C/c2ccccc2)c(O)c1`, the “inhibition (INH)” value is listed as “Not Active” in data set [1] and “Active” in data set [2]. The pIC50 in data set [3] and in data set [4] was 4.51 each time.
In the case of `COc1ccc(/C=C/C(=O)c2c(O)cc(OC)cc2OC)cc1` [FLAVOKAWAIN A], the entries for the “inhibition (INH)” value in data set [1] and in data set [2] were “Not Active” and “Active”, respectively. Moreover, the negative logarithm of the IC50 (pIC50) in data set [3] was 5.52; in data set [4], 5.23.
With `COc1ccc(C(=O)/C=C/c2ccccc2Cl)c(O)c1`, the “inhibition (INH)” value is “Not Active” in data set [1] and “Active” in data set [2]. In addition, the pIC50 is 5.48 in data set [3] and 5.16 in data set [4].
Take `O=C(/C=C/c1ccccc1Cl)c1ccccc1`: the “inhibition (INH)” value in data set [1] is “Not Active”; in data set [2] it was “Active”. Besides, the IC50 entry in data set [3] and in data set [4] was “Not Active” in each case.
As for `COc1ccc(/C=C/C(=O)c2ccc(OC)c(OC)c2)cc1OC`, the “inhibition (INH)” value was “Not Active” in data set [1] and “Active” in data set [2]. In addition, the pIC50 in data set [3] was 5.42; in data set [4], 5.48.

These data come from ChEMBL document CHEMBL1933063, “Investigation of chalcones and benzochalcones as inhibitors of breast cancer resistance protein” (Bioorg Med Chem, 2012).
